Source: ChEMBL document CHEMBL1136943, “Nocathiacin analogs: Synthesis and antibacterial activity of novel water-soluble amides” (Bioorg Med Chem Lett, 2009)
pIC50: −log10 of the molar value. Converted amounts (≈) assume the structure as drawn.

Assays:
[1] = tested on: Staphylococcus aureus; experiment: Antibacterial activity against Staphylococcus aureus infected iv bid dosed mouse model assessed as reduction of colony forming unit in kidney; format: functional
Method in brief: (§1)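 Systemic S. aureus infection mouse model (SATOA). Compounds were given iv; […]. Kidney bacterial burden (cfu) was compared with untreated control. ED99 is the dose giving a reduction of at least 2 log10 cfu in kidney burden.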

[2] = tested on: Staphylococcus aureus; experiment: Antibacterial activity against Staphylococcus aureus MB2865 in liquid culture by turbidity method; format: functional
Method in brief: (§2)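 MIC is the lowest concentration giving 100% inhibition of bacterial growth in liquid culture, read by turbidity.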

[3] = tested on: Staphylococcus aureus; experiment: Antibacterial activity against Staphylococcus aureus infected in mouse model assessed as reduction of >= 2 log 10 cfu kidney burden; format: functional; method in brief: as §1
[4] = target: T1, Type-2 angiotensin II receptor (Homo sapiens, UniProt P50052); experiment: Inhibition of AT2 receptor
T1 sequence (P50052 whole entry): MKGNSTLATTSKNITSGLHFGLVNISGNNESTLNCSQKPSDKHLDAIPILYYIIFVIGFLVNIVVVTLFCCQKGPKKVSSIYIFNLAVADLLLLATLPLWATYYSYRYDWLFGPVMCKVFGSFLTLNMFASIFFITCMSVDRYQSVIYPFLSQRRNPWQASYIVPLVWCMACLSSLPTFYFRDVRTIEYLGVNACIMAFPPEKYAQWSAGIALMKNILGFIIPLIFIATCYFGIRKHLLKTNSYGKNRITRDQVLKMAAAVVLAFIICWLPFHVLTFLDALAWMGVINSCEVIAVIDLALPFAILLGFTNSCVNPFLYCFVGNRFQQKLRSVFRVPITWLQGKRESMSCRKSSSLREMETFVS
Method in brief: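 AT2 IC50 derived from four dose levels per compound, following a published protocol.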

[5] = tested on: Streptococcus pneumoniae; experiment: Antibacterial activity against Streptococcus pneumoniae CL2883 in liquid culture by turbidity method; format: functional; method in brief: as §2
[6] = tested on: Enterococcus faecalis; experiment: Antibacterial activity against Enterococcus faecalis C21560 in liquid culture by turbidity method; format: functional; method in brief: as §2
[7] = Solubility in water at pH 3.4; format: physicochemical
Method in brief: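 Amorphous powders from lyophilized material, as TFA salts; aqueous solubility measured by nephelometry.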

[8] = tested on: Enterococcus faecalis; experiment: Antibacterial activity against Enterococcus faecalis; format: functional; method in brief: as §2

| SMILES | MIC [2] [µg/mL] | pIC50 [4] | MIC [5] [µg/mL] | MIC [6] [µg/mL] | ED99 [1] [mg/kg] | ED99 [3] [mg/kg] | solubility [7] [mg/mL] | MIC [8] [µg/mL] |
| --- | --- | --- | --- | --- | --- | --- | --- | --- |
| CC(=O)NC[C@H]1CN(c2ccc(N3CCOCC3)c(F)c2)C(=O)O1 [LINEZOLID] | – | – | – | – | 12 | – | – | – |
| CO/C(C)=C1/NC(=O)[C@H]([C@@H](C)O)NC(=O)c2csc(n2)-c2cc(OC)c(-c3nc(C(=O)NCCCN4CCOCC4)cs3)nc2-c2csc(n2)[C@@H]2COC(=O)c3c4c5c(cccc5n3O)COC(=O)[C@@H](O[C@H]3C[C@](C)(O)[C@H](N(C)C)[C@H](C)O3)[C@@H](OC4)[C@H](NC(=O)c3csc1n3)c1nc(cs1)C(=O)N2.Cl | – | – | – | – | – | – | 68 | – |
| CO/C(C)=C1/NC(=O)[C@H]([C@@H](C)O)NC(=O)c2csc(n2)-c2cc(O)c(-c3nc(C(=O)NCCNC(=O)CN(C)C)cs3)nc2-c2csc(n2)[C@@H]2COC(=O)c3c4c5c(cccc5n3O)COC(=O)[C@@H](O[C@H]3C[C@](C)(O)[C@H](N(C)C)[C@H](C)O3)[C@@H](OC4)[C@H](NC(=O)c3csc1n3)c1nc(cs1)C(=O)N2 | 0.019 (≈ 0.0127 µM) | 7.11 | 0.00059 (≈ 0.000394 µM) | 0.09 (≈ 0.0601 µM) | – | 0.2 | – | – |
| C=C(NC(=O)c1csc(-c2nc3c(cc2O)-c2nc(cs2)C(=O)N[C@@H]([C@@H](C)O)C(=O)N/C(=C(\C)OC)c2nc(cs2)C(=O)N[C@@H]2c4nc(cs4)C(=O)N[C@@H](COC(=O)c4c5c6c(cccc6n4O)COC(=O)[C@@H](O[C@H]4C[C@](C)(O)[C@H](N(C)C)[C@H](C)O4)[C@H]2OC5)c2nc-3cs2)n1)C(N)=O [MJ347-81F4 A] | 0.007 (≈ 0.00487 µM) | – | 0.002 (≈ 0.00139 µM) | 0.03 (≈ 0.0209 µM) | – | – | – | 0.015 (≈ 0.0104 µM) |
| CO/C(C)=C1/NC(=O)[C@H]([C@@H](C)O)NC(=O)c2csc(n2)-c2cc(O)c(-c3nc(C(=O)NCCNC(=O)CN4CCOCC4)cs3)nc2-c2csc(n2)[C@@H]2COC(=O)c3c4c5c(cccc5n3O)COC(=O)[C@@H](O[C@H]3C[C@](C)(O)[C@H](N(C)C)[C@H](C)O3)[C@@H](OC4)[C@H](NC(=O)c3csc1n3)c1nc(cs1)C(=O)N2 | 0.0038 (≈ 0.00247 µM) | 6.60 | 0.00048 (≈ 0.000312 µM) | 0.06 (≈ 0.039 µM) | – | 0.05 | – | – |

Now from value to compound, other results behind:

| MIC [2] [µg/mL] | pIC50 [4] | MIC [5] [µg/mL] | MIC [6] [µg/mL] | SMILES | ED99 [1] [mg/kg] | ED99 [3] [mg/kg] | solubility [7] [mg/mL] | MIC [8] [µg/mL] |
| --- | --- | --- | --- | --- | --- | --- | --- | --- |
| 0.015 (≈ 0.0104 µM) | 6.72 | 0.00046 (≈ 0.00032 µM) | 0.06 (≈ 0.0417 µM) | CO/C(C)=C1/NC(=O)[C@H]([C@@H](C)O)NC(=O)c2csc(n2)-c2cc(O)c(-c3nc(C(=O)NCCN(C)C)cs3)nc2-c2csc(n2)[C@@H]2COC(=O)c3c4c5c(cccc5n3O)COC(=O)[C@@H](O[C@H]3C[C@](C)(O)[C@H](N(C)C)[C@H](C)O3)[C@@H](OC4)[C@H](NC(=O)c3csc1n3)c1nc(cs1)C(=O)N2 | – | 0.17 | – | – |
| 0.09 (≈ 0.0591 µM) | 6.07 | – | – | CO/C(C)=C1/NC(=O)[C@H]([C@@H](C)O)NC(=O)c2csc(n2)-c2cc(OC)c(-c3nc(C(=O)NCCCN4CCN(C)CC4)cs3)nc2-c2csc(n2)[C@@H]2COC(=O)c3c4c5c(cccc5n3O)COC(=O)[C@@H](O[C@H]3C[C@](C)(O)[C@H](N(C)C)[C@H](C)O3)[C@@H](OC4)[C@H](NC(=O)c3csc1n3)c1nc(cs1)C(=O)N2 | – | – | – | – |
| 0.06 (≈ 0.0413 µM) | 6.99 | 0.015 (≈ 0.0103 µM) | 0.06 (≈ 0.0413 µM) | CO/C(C)=C1/NC(=O)[C@H]([C@@H](C)O)NC(=O)c2csc(n2)-c2cc(O)c(-c3nc(C(=O)N4CCN(C)CC4)cs3)nc2-c2csc(n2)[C@@H]2COC(=O)c3c4c5c(cccc5n3O)COC(=O)[C@@H](O[C@H]3C[C@](C)(O)[C@H](N(C)C)[C@H](C)O3)[C@@H](OC4)[C@H](NC(=O)c3csc1n3)c1nc(cs1)C(=O)N2 | – | 0.24 | – | – |
| 8 (≈ 5.84 µM) | 5.95 | 2 (≈ 1.46 µM) | > 8 | CO/C(C)=C1/NC(=O)[C@H]([C@@H](C)O)NC(=O)c2csc(n2)-c2cc(O)c(-c3nc(C(=O)O)cs3)nc2-c2csc(n2)[C@@H]2COC(=O)c3c4c5c(cccc5n3O)COC(=O)[C@@H](O[C@H]3C[C@](C)(O)[C@H](N(C)C)[C@H](C)O3)[C@@H](OC4)[C@H](NC(=O)c3csc1n3)c1nc(cs1)C(=O)N2 [NOCATHIACIN ACID] | – | – | – | – |
